Broadly, the inhibition is the percentage by which the read-out fell short of the control. The low end stands for a weak effect, the high end for a strong effect. As a reminder, the IC50 is the concentration at which inhibition is half-maximal. Read a high IC50 as a need for much substance.

Assay [1] addresses T1, Xanthine dehydrogenase/oxidase (Homo sapiens, UniProt P47989). In words: Inhibition of xanthine oxidase- mediated uric acid formation at 50 ug/mL after 5 mins by spectrophotometry.
The target of assay [2] is T1, Xanthine dehydrogenase/oxidase. In words: Inhibition of xanthine oxidase- mediated uric acid formation after 5 mins by spectrophotometry. In outline:
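Inhibition was taken relative to uric acid formed in the uninhibited control, and IC50 was derived from the mean of triplicate measurements.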

T1 sequence (P47989 whole entry): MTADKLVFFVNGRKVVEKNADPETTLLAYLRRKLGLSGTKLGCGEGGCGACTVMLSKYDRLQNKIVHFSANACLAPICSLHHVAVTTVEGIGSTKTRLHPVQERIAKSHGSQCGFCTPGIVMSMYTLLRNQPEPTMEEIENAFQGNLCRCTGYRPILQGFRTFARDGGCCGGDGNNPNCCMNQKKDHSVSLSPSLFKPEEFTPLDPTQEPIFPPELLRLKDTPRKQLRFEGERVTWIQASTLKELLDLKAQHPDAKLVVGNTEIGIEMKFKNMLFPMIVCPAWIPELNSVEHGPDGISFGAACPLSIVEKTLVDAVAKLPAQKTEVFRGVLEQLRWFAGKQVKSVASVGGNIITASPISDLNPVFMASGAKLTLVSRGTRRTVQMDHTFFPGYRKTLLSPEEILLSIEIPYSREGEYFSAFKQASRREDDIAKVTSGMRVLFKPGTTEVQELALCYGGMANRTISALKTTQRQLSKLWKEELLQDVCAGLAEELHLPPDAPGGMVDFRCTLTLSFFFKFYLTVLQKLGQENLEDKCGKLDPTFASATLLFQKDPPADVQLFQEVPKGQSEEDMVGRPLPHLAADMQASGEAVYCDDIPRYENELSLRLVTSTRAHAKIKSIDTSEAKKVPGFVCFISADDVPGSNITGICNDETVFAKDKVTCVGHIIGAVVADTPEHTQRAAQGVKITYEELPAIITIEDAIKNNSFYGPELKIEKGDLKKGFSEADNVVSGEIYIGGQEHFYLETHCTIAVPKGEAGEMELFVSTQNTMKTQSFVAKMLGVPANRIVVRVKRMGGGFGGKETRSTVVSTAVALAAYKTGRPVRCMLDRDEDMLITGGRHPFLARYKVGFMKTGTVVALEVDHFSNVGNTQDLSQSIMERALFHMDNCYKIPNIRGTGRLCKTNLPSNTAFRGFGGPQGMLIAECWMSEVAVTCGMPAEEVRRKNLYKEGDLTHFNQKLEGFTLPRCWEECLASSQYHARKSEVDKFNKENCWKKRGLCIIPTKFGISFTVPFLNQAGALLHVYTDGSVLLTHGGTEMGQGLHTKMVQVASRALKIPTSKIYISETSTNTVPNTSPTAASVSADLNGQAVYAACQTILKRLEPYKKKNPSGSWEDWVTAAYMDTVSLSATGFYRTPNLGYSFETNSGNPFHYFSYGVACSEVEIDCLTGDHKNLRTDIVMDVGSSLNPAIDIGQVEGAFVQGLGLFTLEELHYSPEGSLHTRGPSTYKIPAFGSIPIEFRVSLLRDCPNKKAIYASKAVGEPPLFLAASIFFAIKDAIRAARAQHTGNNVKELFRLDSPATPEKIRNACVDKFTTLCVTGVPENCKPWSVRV

In the case of `O[C@@H]1[C@@H](O)[C@@H](OC/C=C/c2ccccc2)O[C@H](CO[C@@H]2OC[C@H](O)[C@H](O)[C@H]2O)[C@H]1O` [ROSAVIN], the inhibition at 50 µg/mL in assay [1] came out at 18.7%. The molecule further returned an IC50 in assay [2] of over 117 µM.
`O=C(O)/C=C/c1ccccc1` [CINNAMIC ACID]: in assay [1], the inhibition at 50 µg/mL amounted to 93.4%. For the same molecule, the midpoint of inhibition in assay [2], the IC50, lay at 178 µM.
In the same order, the values of `O=C/C=C/c1ccccc1O` [2-HYDROXYCINNAMALDEHYDE] are 94.2% and 98.5 µM.
On the same counts, the results for `OC/C=C/c1ccccc1` [CINNAMIC ALCOHOL] are 47.6% and over 373 µM.
On the same counts, the results for `COC(=O)CCc1ccccc1O[C@@H]1O[C@H](CO)[C@@H](O)[C@H](O)[C@H]1O` [METHYL DIHYDROMELILOTOSIDE] are 22.4% and over 146 µM.
In assay [1], `COc1ccccc1/C=C/C=O` gave an inhibition at 50 µg/mL of 95.8%. In addition, it took 85.1 µM to reach half-maximal inhibition in assay [2] (IC50).
In the same order, the values of `COc1cc(/C=C/C=O)ccc1O` [CONIFERYL ALDEHYDE] are 72.5% and 204 µM.
`COc1cc(O[C@@H]2O[C@H](CO)[C@@H](O)[C@H](O)[C@H]2O)ccc1Oc1ccc(O[C@@H]2O[C@H](CO)[C@@H](O)[C@H](O)[C@H]2O)c(OC)c1` [CINNACASOLIDE C] registered an inhibition at 50 µg/mL in assay [1] of 28.2%. The same molecule yielded an IC50 in assay [2] of over 85.2 µM.
In the same order, the values of `O=C(O)/C=C/c1ccccc1O` [O-COUMARIC ACID] are 73.2% and 196 µM.
In the same order, the values of `O=C(O)CCc1ccccc1O[C@@H]1O[C@H](CO)[C@@H](O)[C@H](O)[C@H]1O` [DIHYDROMELILOTOSIDE] are 45.4% and over 152 µM.
On the same counts, the results for `O=C/C=C/c1ccccc1` are 96.7% and 59 µM.
`OC/C=C/c1ccccc1O[C@@H]1O[C@H](CO[C@@H]2OC[C@](O)(CO)[C@H]2O)[C@@H](O)[C@H](O)[C@H]1O` [CINNACASOLIDE B] came in with an inhibition at 50 µg/mL in assay [1] of 35.4%. The IC50 in assay [2] was over 113 µM.
Molecule `COC(=O)c1cccc(O[C@@H]2O[C@H](CO[C@@H]3OC[C@](O)(CO)[C@H]3O)[C@@H](O)[C@H](O)[C@H]2O)c1` [CINNACASOLIDE A] had an inhibition at 50 µg/mL in assay [1] of 22.2%. In assay [2], this molecule yielded an IC50 of over 112 µM.
